Results reported in PMC4213839 (Journal of Ginseng Research, 2014).

Format: in vivo, Sprague–Dawley rats
Procedure, shortened: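 Male Sprague–Dawley rats (210–240 g) were fed a control diet or control diet plus 2.5, 5 or 10% test fiber for 2 wk, then dosed orally with test material at 200 or 2,000 mg/kg (n = 5 per group). Tail-vein blood was drawn at 0–24 h. Plasma was spun at 4,000 × g and deproteinized with acetonitrile. LC-MS/MS used MRM with an amlodipine internal standard. Cmax and Tmax were read from the profiles.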

[1] = 10% NUTRIOSE in the diet, ginseng extract-treated rats

fold increase of AUC of ginsenoside Rd by NUTRIOSE [1]: 1.34 fold | fold increase of Cmax of ginsenoside Rd by NUTRIOSE [1]: 1.34 fold | time after administration at which ginsenoside Rd was detected in blood (ginsenoside Rb1-treated rats): 8 h | AUC of ginsenoside Rd, fold higher in ginseng extract-treated than in ginsenoside Rb1-treated rats (same oral dosage of ginsenoside Rb1 and ginseng extract): 13.5 fold
Compound: CC(C)=CCC[C@](C)(O[C@@H]1O[C@H](CO)[C@@H](O)[C@H](O)[C@H]1O)[C@H]1CC[C@]2(C)[C@@H]1[C@H](O)C[C@@H]1[C@@]3(C)CC[C@H](O[C@@H]4O[C@H](CO)[C@@H](O)[C@H](O)[C@H]4O[C@@H]4O[C@H](CO)[C@@H](O)[C@H](O)[C@H]4O)C(C)(C)[C@@H]3CC[C@]12C [ginsenoside Rd]
